Data: publication PMC11831733 (RSC Advances, 2025)
≈ marks a conversion by molar mass, not a printed value.

Legend:
[1] = in vitro; assay type: cell-based, African green monkey; details: African green monkey, Cytotoxicity (IC50, μM) Vero
[2] = system: Vero cells (African green monkey kidney fibroblast); experiment: in vitro; assay type: cell-based; details: read-out: Cytotoxicity (IC50, μM) Vero
[3] = system: C. acutatum (BCC 58146); experiment: microbe, parasite or virus in culture; assay type: cell-based; details: Colletotrichum acutatum, read-out: Anti-phytopathogenic fungal (MIC, μM) C. acutatum
[4] = system: all cell lines tested (Plasmodium falciparum, mammalian, and fungal); experiment: Antiproliferative activity over all cell lines tested; assay type: cell-based; details: P. falciparum, mammalian and fungal cells
[5] = Cytotoxicity, resazurin microplate assay; assay type: cell-based; details: human, NCI-H187 cells (human small-cell lung cancer, ATCC CRL-5804)
Procedure, shortened: (§1)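 Test compound and cell suspension were combined in triplicate wells and kept at 37 °C in humidified 5% CO2 for 3 d (MCF-7) or 5 d (NCI-H187). A 62.6 μg mL−1 resazurin solution was then added, followed by 4 h at 37 °C. Fluorescence was read bottom-mode at excitation 530 nm and emission 590 nm, and the blank was subtracted.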

[6] = system: A. brassicicola (BCC 42724); experiment: microbe, parasite or virus in culture; assay type: cell-based; details: Alternaria brassicicola, read-out: Anti-phytopathogenic fungal (MIC, μM) A. brassicicola
[7] = Cytotoxicity, resazurin microplate assay; assay type: cell-based; details: human, MCF-7 cells (human breast cancer, ATCC HTC-22)
Procedure, shortened: as §1

SMILES: COc1cc(O)c2c(=O)c3c(O)cc(C)cc3oc2c1O [Compound 1, 1,5,8-trihydroxy-6-methoxy-3-methylxanthone]
- IC50 at 4 d [1]: 58.9 µM
- IC50 [2]: 58.9 µM
- MIC [3]: > 174 µM
- antiproliferative activity profile (in words) [4]: active only against mammalian cell lines
- IC50 at 5 d [5]: 19 µM
- MIC [6]: > 174 µM
- IC50 at 3 d [7]: > 174 µM

SMILES: COc1cc2oc3cc(C)cc(O)c3c(=O)c2c(C)c1O [Compound 3, 1,7-dihydroxy-6-methoxy-3,8-dimethylxanthone]
- IC50 at 4 d [1]: > 175 µM
- MIC [3]: > 175 µM
- IC50 at 5 d [5]: > 175 µM
- MIC [6]: > 175 µM
- IC50 at 3 d [7]: > 175 µM

SMILES: COc1cccc2c1C(=O)c1c(O)c3c(c(O)c1C2=O)C[C@@](O)(C(=O)CO)C[C@@H]3O[C@H]1C[C@H](N)[C@H](O)[C@H](C)O1 [Doxorubicin, reference compound]
- IC50 at 5 d [5]: 0.2 µM
- IC50 at 3 d [7]: 11.9 µM

SMILES: COc1cc(O)c2c(=O)c3c(O)cc(C)cc3oc2c1OC [Compound 2, 1,8-dihydroxy-5,6-dimethoxy-3-methylxanthone]
- IC50 at 4 d [1]: > 165 µM
- MIC [3]: > 165 µM
- IC50 at 5 d [5]: > 165 µM
- MIC [6]: > 165 µM
- IC50 at 3 d [7]: > 165 µM

SMILES: O=C(O)CCC(=O)OCCc1ccccc1 [Compound 7, 4-oxo-4-phenethoxybutanoic acid]
- IC50 at 4 d [1]: > 225 µM
- MIC [3]: > 225 µM
- IC50 at 5 d [5]: > 225 µM
- MIC [6]: > 225 µM
- IC50 at 3 d [7]: > 225 µM

SMILES: CCC(=O)c1cc(OC)cc2oc3cc(C)cc(O)c3c(=O)c12 [Compound 4, 1-hydroxy-6-methoxy-3-methyl-8-propionylxanthone]
- IC50 at 4 d [1]: > 160 µM
- MIC [3]: > 160 µM
- antiproliferative activity profile (in words) [4]: active only against mammalian cell lines
- IC50 at 5 d [5]: > 160 µM
- MIC [6]: > 160 µM
- IC50 at 3 d [7]: 42.5 µM

SMILES: C[C@@H]1[C@H](O)[C@@H](C)/C=C/C=C/C=C/C=C/C=C/C=C/C=C/[C@H](O[C@@H]2O[C@H](C)[C@@H](O)[C@H](N)[C@@H]2O)C[C@@H]2O[C@](O)(C[C@@H](O)C[C@@H](O)[C@H](O)CC[C@@H](O)C[C@@H](O)CC(=O)O[C@H]1C)C[C@H](O)[C@H]2C(=O)O [Amphotericin B, reference compound]
- MIC [3]: 3.4 µM (≈ 3.14 µg/mL)
- MIC [6]: 1.7 µM (≈ 1.57 µg/mL)
